This is an account of results in publication PMC6626631 (Biochemical and biophysical research communications, 2018).

“Also recorded” adds a separate entry of the source.

What all share (assay type): biochemical
One experiment addresses DRP1 (Homo sapiens, UniProt O00429). Briefly: Malachite green GTPase activity assay in the absence of liposomes, DRP1. The note with it: dose response in presence vs absence of liposomes.
In the next experiment the target is T1, OPA1 (195—960) (Homo sapiens, UniProt O60313).
T1 sequence (O60313 195-960): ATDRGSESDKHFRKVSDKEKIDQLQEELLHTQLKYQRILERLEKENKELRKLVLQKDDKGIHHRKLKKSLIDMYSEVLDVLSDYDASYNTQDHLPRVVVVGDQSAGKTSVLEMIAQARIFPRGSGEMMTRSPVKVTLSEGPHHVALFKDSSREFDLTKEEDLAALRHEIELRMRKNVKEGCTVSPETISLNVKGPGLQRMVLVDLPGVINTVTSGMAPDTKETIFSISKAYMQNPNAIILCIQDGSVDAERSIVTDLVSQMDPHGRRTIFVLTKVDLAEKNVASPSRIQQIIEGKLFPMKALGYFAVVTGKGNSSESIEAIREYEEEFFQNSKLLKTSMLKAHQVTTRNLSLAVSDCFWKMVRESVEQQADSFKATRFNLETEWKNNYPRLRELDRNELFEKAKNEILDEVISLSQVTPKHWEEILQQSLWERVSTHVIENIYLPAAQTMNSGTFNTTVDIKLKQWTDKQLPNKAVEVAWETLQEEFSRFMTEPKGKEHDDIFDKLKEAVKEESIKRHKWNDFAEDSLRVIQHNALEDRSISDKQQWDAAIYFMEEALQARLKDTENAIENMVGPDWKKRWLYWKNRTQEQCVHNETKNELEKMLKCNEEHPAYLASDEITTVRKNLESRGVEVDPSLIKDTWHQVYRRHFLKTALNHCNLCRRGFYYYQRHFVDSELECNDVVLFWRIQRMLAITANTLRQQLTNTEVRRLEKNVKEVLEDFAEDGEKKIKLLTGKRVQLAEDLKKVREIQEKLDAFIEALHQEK
Briefly: Liposome-dependent malachite green GTPase activity assay, OPA1. The note with it: read-out: Potency of inhibition, OPA1; data not shown. Summed up: (§1)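 Ni-NTA-purified E. coli enzyme (tag removed for dynamin-1, OPA1), 0.6 μM, preincubated 20 min RT with 80:20 soybean polar lipid:cardiolipin liposomes (0.1 mg/mL) and compound or DMSO; started by 1 mM GTP at 37 °C in 10 mM Hepes pH 7.0, 100 mM KCl, 4 mM MgCl2, 1% DMSO. EDTA stop, malachite green, A650 to phosphate rate; IC50 4-parameter fit.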

The next experiment has as its target Human DRP1 (1—699) (Homo sapiens, UniProt O00429). Briefly: Liposome-dependent malachite green GTPase activity assay, DRP1. Summed up:
as §1

For another experiment, the target named is T2, dynamin-1 (1—752) (Homo sapiens, UniProt Q05193).
T2 sequence (Q05193 1-752): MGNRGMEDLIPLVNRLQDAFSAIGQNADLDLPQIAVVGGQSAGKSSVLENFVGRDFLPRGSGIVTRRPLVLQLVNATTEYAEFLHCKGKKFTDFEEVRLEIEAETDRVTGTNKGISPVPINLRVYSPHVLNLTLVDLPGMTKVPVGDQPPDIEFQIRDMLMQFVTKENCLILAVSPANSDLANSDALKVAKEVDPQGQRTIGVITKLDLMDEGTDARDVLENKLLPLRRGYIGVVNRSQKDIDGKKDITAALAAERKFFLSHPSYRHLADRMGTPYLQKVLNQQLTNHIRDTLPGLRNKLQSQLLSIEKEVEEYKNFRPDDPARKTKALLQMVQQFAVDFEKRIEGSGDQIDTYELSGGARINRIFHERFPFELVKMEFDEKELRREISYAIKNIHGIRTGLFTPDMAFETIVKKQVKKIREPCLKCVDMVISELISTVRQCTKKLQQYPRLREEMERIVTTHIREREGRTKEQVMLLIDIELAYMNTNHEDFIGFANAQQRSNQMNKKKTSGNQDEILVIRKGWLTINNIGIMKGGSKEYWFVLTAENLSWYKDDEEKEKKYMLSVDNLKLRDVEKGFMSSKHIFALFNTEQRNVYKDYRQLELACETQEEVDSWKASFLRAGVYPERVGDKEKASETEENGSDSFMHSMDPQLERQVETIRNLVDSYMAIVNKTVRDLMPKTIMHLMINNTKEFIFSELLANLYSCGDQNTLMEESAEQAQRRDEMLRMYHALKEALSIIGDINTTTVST
Kind of experiment: Liposome-dependent malachite green GTPase activity assay, dynamin-1. The note with it: read-out: Potency of inhibition, dynamin-1; data not shown. The method, boiled down:
as §1

Human DRP1 (1—699), sequence (O00429 1-699 isoform O00429-4): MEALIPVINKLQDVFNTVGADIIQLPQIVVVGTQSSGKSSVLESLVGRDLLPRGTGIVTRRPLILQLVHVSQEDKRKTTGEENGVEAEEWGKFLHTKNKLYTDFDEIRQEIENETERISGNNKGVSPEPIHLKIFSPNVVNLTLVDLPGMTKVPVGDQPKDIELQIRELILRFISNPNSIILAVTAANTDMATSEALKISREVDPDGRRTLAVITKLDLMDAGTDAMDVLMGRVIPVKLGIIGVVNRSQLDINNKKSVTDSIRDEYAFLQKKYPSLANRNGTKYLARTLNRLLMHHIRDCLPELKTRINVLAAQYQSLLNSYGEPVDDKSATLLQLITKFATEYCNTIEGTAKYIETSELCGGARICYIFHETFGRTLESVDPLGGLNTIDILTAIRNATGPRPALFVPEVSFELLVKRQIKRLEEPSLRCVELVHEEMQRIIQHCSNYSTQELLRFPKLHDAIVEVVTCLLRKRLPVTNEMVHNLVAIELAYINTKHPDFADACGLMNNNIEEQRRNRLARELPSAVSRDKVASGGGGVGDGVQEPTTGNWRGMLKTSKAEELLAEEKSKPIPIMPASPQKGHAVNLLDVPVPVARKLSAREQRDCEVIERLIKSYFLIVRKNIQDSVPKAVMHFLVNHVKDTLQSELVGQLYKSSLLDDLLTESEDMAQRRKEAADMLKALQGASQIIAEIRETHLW
DRP1, sequence (O00429 1-699 isoform O00429-4): as above

On to `Nc1nc2c(ncn2[C@@H]2O[C@H](COP(=O)(O)OP(=O)(O)OP(O)(O)=S)[C@@H](O)[C@H]2O)c(=O)[nH]1` [GTPγS], for which, at DRP1, the “Potency/activity in the absence of liposomes” value is listed as “unaffected by liposomes”. Further, the IC50 at OPA1 (195—960) lay within 300 to 500 µM; on Human DRP1 (1—699) (read-out: Potency of inhibition, DRP1, data not shown), 300 to 500 µM; at dynamin-1 (1—752) it was 300 to 500 µM.

With `COc1cc(-n2c(=S)[nH]c3ccccc3c2=O)c(Cl)cc1Cl` [mdivi-1], the “Inhibition of DRP1 GTPase activity (in words)” value at Human DRP1 (1—699) (presence of liposomes, up to 100 μM compound concentration) is listed as “did not inhibit oligomeric DRP1 GTPase activity; also recorded: do not inhibit DRP1 up to 100 μM”.
